In brackets after ≈: the same amount, converted by molar mass.
Assays:
[1] = test system: Mycobacterium tuberculosis; assay: Antimycobacterial activity against Mycobacterium tuberculosis H37Rv ATCC 27294 culture in GAS media after 7 days by microplate alamar blue assay; assay type: functional; details: H37Rv ATCC 27294, 168 h
In short: (§1)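 Replicating Mtb H37Rv. The MIC is the concentration that inhibits growth of 90% of organisms. Media by line: GAS is glycerol-alanine-salts. GAST is iron-deficient glycerol-alanine-salts with Tween 80. 7H12 is 7H9 broth base with BSA, casein hydrolysate, catalase and palmitic acid. Values are reported in μM.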

[2] = test system: Mycobacterium tuberculosis; assay: Antimycobacterial activity against Mycobacterium tuberculosis H37Rv ATCC 27294 culture in GAST media after 7 days by microplate alamar blue assay; assay type: functional; details: H37Rv ATCC 27294, 168 h; in short: as §1
[3] = Metabolic stability in Sprague-Dawley rat liver microsomes assessed as compound remaining at 20 uM after 15 mins by LC/MS analysis; assay type: ADME, Microsome; details: read-out: Stability
[4] = Chemical stability in simulated gastric fluid assessed as compound remaining at 50 uM after 15 mins by LC/MS analysis; assay type: physicochemical; details: read-out: Stability
[5] = test system: Mycobacterium tuberculosis; assay: Antimycobacterial activity against Mycobacterium tuberculosis H37Rv ATCC 27294 culture in 7H12 media after 7 days by microplate alamar blue assay; assay type: functional; details: H37Rv ATCC 27294, 168 h; in short: as §1
Vero = assay: Cytotoxicity against african green monkey Vero cells after 72 hrs by CellTiter assay; assay type: cell-based; details: Chlorocebus sabaeus

SMILES	MIC90 [1]	MIC90 [2]	remaining at 0.25 h, 20 µM [3]	remaining at 0.25 h, 50 µM [4]	MIC90 [5]	IC50 (Vero)
CCOC(=O)c1c(-c2ccccc2)nc2ccc(Cl)cn12	63.1 µM (≈ 19 µg/mL)	> 128 µM				
CCOC(=O)c1c(-c2ccccc2)nc2ccccn12	86.5 µM (≈ 23 µg/mL)	68.2 µM (≈ 18.2 µg/mL)				
O=C(OCc1ccccc1)[C@@H]1COC(c2ccc(F)c([N+](=O)[O-])c2)=N1			11.3%	0.6%		
O=C(OCc1ccccc1)[C@@H]1COC(c2ccccc2OCc2ccccc2)=N1			5.2%	0.8%		
O=C(OCc1ccccc1)c1coc(-c2ccccc2OCc2ccccc2)n1			3.5%	2.9%		
COc1ccc(-c2nc(C(=O)OCc3ccccc3)co2)cc1			11.8%	2.1%		
O=C(OCc1ccccc1)c1coc(-c2ccc(F)c([N+](=O)[O-])c2)n1			10.9%	0.9%		
O=C(OCc1ccccc1)c1coc(-c2ccccc2Cl)n1			7.9%	1.1%		
CCOC(=O)c1c(C)nc2cc(C)ccn12	65.1 µM (≈ 14.2 µg/mL)	64.1 µM (≈ 14 µg/mL)				
CCOC(=O)c1c(-c2ccccc2)nc2cc(C)ccn12	55.1 µM (≈ 15.4 µg/mL)	71.3 µM (≈ 20 µg/mL)				
CCOC(=O)c1c(C)nc2cc(C)cc(C)n12	> 79.5 µM	> 72.9 µM				
CCOC(=O)c1nc(-c2ccccc2)sc1C(C)=O	63 µM (≈ 17.3 µg/mL)	124 µM (≈ 34.1 µg/mL)				
COc1ccccc1CNC(=O)c1c(C)nc2cc(C)ccn12			41.6%	100%		
COc1cccc(CNC(=O)c2c(C)nc3cc(C)ccn23)c1			94%	100%		
COc1ccc(CNC(=O)c2c(C)nc3cc(C)ccn23)cc1			33.6%	100%		
Cc1ccn2c(C(=O)NCc3ccc(Cl)cc3)c(C)nc2c1			80.7%	94.3%		
O=C(NCc1ccccc1)c1coc(-c2ccccc2)n1	> 65 µM	59 µM (≈ 16.4 µg/mL)			> 40 µM	
O=C(OCc1ccccc1)[C@@H]1CSC(c2ccccc2)=N1	12.9 µM (≈ 3.84 µg/mL)	3.5 µM (≈ 1.04 µg/mL)			11.6 µM (≈ 3.45 µg/mL)	> 128 µM
O=C(OCc1ccccc1)c1cc(-c2ccccc2)[nH]n1	3.5 µM (≈ 0.974 µg/mL)	> 64 µM			> 38 µM	> 128 µM
COc1ccc(-c2ccc(C(=O)OCc3ccccc3)cn2)cc1	1.9 µM (≈ 0.607 µg/mL)				9.5 µM (≈ 3.03 µg/mL)	
Cc1nc2ncccn2c1C(=O)OCc1ccccc1	2.3 µM (≈ 0.615 µg/mL)				4.7 µM (≈ 1.26 µg/mL)	> 50 µM
Cc1cc2nc(C)c(C(=O)OCc3ccccc3)n2c(C)n1	1.1 µM (≈ 0.325 µg/mL)				5.3 µM (≈ 1.57 µg/mL)	> 50 µM
COc1ccc(C2=N[C@H](C(=O)NCc3ccc(OC)c(OC)c3)CO2)cc1	> 128 µM	> 128 µM				
O=C(NC1CCCCC1)[C@@H]1COC(c2ccc(OC(F)(F)F)cc2)=N1	60 µM (≈ 21.4 µg/mL)	> 64 µM				
CCCCCCNC(=O)[C@@H]1COC(c2ccc(OC(F)(F)F)cc2)=N1	31 µM (≈ 11.1 µg/mL)	> 64 µM				
COc1ccc(CNC(=O)c2coc(-c3ccccc3)n2)cc1OC	81 µM (≈ 27.4 µg/mL)	> 128 µM				
O=C(NC1CCCCC1)c1coc(-c2ccccc2)n1	14 µM (≈ 3.78 µg/mL)	30 µM (≈ 8.11 µg/mL)				

SMILES	MIC90 [1]	MIC90 [2]	remaining at 0.25 h, 20 µM [3]	remaining at 0.25 h, 50 µM [4]	MIC90 [5]	IC50 (Vero)
CCCCCCNC(=O)c1coc(-c2ccccc2)n1	22 µM (≈ 5.99 µg/mL)	18 µM (≈ 4.9 µg/mL)				
COc1ccc(CNC(=O)[C@@H]2CSC(c3ccccc3)=N2)cc1OC	80 µM (≈ 28.5 µg/mL)	> 128 µM				
O=C(NC1CCCCC1)[C@@H]1CSC(c2ccccc2)=N1	46 µM (≈ 13.3 µg/mL)	56 µM (≈ 16.2 µg/mL)				
CCCCCCNC(=O)[C@@H]1CSC(c2ccccc2)=N1	23 µM (≈ 6.68 µg/mL)	58 µM (≈ 16.8 µg/mL)				
COc1ccc(CNC(=O)c2csc(-c3ccccc3)n2)cc1OC	58 µM (≈ 20.6 µg/mL)	64 µM (≈ 22.7 µg/mL)				
O=C(NC1CCCCC1)c1csc(-c2ccccc2)n1	15 µM (≈ 4.3 µg/mL)	15 µM (≈ 4.3 µg/mL)	3.3%	3.3%		
CCCCCCNC(=O)c1csc(-c2ccccc2)n1	14 µM (≈ 4.04 µg/mL)	60 µM (≈ 17.3 µg/mL)	18.9%	0.1%		
CCc1ccccc1COC(=O)c1c(C)nc2cc(C)ccn12			37%	100%		
Cc1ccn2c(C(=O)NCc3ccccc3Cl)c(C)nc2c1			58.9%	97.2%		
CC(C)(C)OC(=O)c1coc(-c2ccccc2)n1	> 64 µM	> 64 µM	42%			
CCC(=O)c1ccccc1OC(=O)c1coc(-c2ccccc2)n1			8.7%	1.8%		
Cc1cccc(OC(=O)c2coc(-c3ccccc3)n2)c1C			4.9%	2%		
O=C(Oc1cccc2c1CCCC2)c1coc(-c2ccccc2)n1			14.5%	1.8%		
Cc1cc(C)c(OC(=O)c2coc(-c3ccccc3)n2)c(C)c1			22%	1.4%		
O=C(Oc1c(Cl)cc(Cl)cc1Cl)c1coc(-c2ccccc2)n1			15.5%	1.3%		
O=C(Oc1ccccc1N1CCOCC1)c1coc(-c2ccccc2)n1			5.4%	0.7%		
O=C(Oc1ccccc1N1CCCC1)c1coc(-c2ccccc2)n1			11.2%	0.1%		
CCC(C)c1ccccc1OC(=O)c1coc(-c2ccccc2)n1 (stereo unspecified)			8.3%	0.2%		
O=C(Oc1ccc(Cl)cc1Cl)c1coc(-c2ccccc2)n1			17.3%	0.8%		
Cc1ccccc1OC(=O)c1coc(-c2ccccc2)n1			13.4%	1.5%		
CCCc1ccccc1OC(=O)c1coc(-c2ccccc2)n1			5.4%	0.9%		
CC(C)(C)c1cccc(C(C)(C)C)c1OC(=O)c1coc(-c2ccccc2)n1			5.3%	1.3%		
Cc1ccc(Cl)c(OC(=O)c2coc(-c3ccccc3)n2)c1			14%	0.9%		
CC(C)(C)c1ccccc1OC(=O)c1coc(-c2ccccc2)n1			6.9%	0.7%		
CCc1ccccc1OC(=O)c1coc(-c2ccccc2)n1			8.5%	2.1%		
O=C(Oc1ccccc1C(F)(F)F)c1coc(-c2ccccc2)n1			10.7%	1.2%		
Cc1ccc(COC(=O)c2coc(-c3ccccc3)n2)c(C)c1			16.9%	1.4%		

SMILES	MIC90 [1]	MIC90 [2]	remaining at 0.25 h, 20 µM [3]	remaining at 0.25 h, 50 µM [4]	MIC90 [5]	IC50 (Vero)
C[C@H](OC(=O)c1coc(-c2ccccc2)n1)c1ccccc1			5%	5%		
Cc1cc(C)c(COC(=O)c2coc(-c3ccccc3)n2)c(C)c1			18.1%	5.6%		
Cc1ccccc1COC(=O)c1coc(-c2ccccc2)n1			10.9%	3.1%		
O=C(OCc1ccccc1C(F)(F)F)c1coc(-c2ccccc2)n1			7.8%	0.8%		
CCc1ccccc1COC(=O)c1coc(-c2ccccc2)n1			3.2%	3.2%		
CCCCCCCCOC(=O)c1coc(-c2ccccc2)n1			13.1%	1.1%		
O=C(OCC1CC1)c1coc(-c2ccccc2)n1			3.3%	1.5%		
O=C(OC1CCCCC1)c1coc(-c2ccccc2)n1			12.1%	0.5%		
O=C(Oc1cccc(C(F)(F)F)c1)c1coc(-c2ccccc2)n1			13%	5.5%		
O=C(Oc1ccccc1)c1coc(-c2ccccc2)n1			0.2%	0.2%		
CCOC(=O)c1c(C(F)(F)F)nc2ccccn12	> 128 µM	> 128 µM				
CCOC(=O)c1cnc2cc(C)c(N)cn12	> 128 µM	> 128 µM				
CCOC(=O)c1c(C)nc2c(C3CCCN3C)cccn12 (stereo unspecified)	> 64 µM	> 64 µM				
CCOC(=O)c1c(C)nc2ccc(Cl)cn12	93.5 µM (≈ 22.3 µg/mL)	> 101 µM				
CCOC(=O)c1coc(-c2ccccc2)n1	19.5 µM (≈ 4.24 µg/mL)	7.5 µM (≈ 1.63 µg/mL)				
CCOC(=O)c1nc(-c2ccccc2)oc1C(F)(F)F	> 128 µM	> 128 µM				
CCOC(=O)c1nc(-c2ccccc2)oc1C	> 128 µM	124 µM (≈ 28.7 µg/mL)				
CCOC(=O)c1csc(-c2ccc(C)cc2)n1	61 µM (≈ 15.1 µg/mL)	79 µM (≈ 19.5 µg/mL)				
CCOC(=O)c1csc(-c2cccc(C(F)(F)F)c2)n1	59 µM (≈ 17.8 µg/mL)	61 µM (≈ 18.4 µg/mL)				
CCOC(=O)c1csc(-c2cccc(Cl)c2Cl)n1	41 µM (≈ 12.4 µg/mL)	39 µM (≈ 11.8 µg/mL)				
CCOC(=O)c1n[nH]c(-c2cccc(C)c2)c1N	> 128 µM	> 128 µM				
CCOC(=O)c1nn(Cc2ccccc2)cc1N	126 µM (≈ 30.9 µg/mL)	> 128 µM				
CCOC(=O)c1cc(-c2ccc([N+](=O)[O-])cc2)[nH]n1	> 128 µM	> 128 µM				
CCOC(=O)c1c(-c2ccccc2)nc2ccc(C)cn12	55.1 µM (≈ 15.4 µg/mL)	41 µM (≈ 11.5 µg/mL)				
CO[C@H]1/C=C/O[C@@]2(C)Oc3c(C)c(O)c4c(O)c(c(/C=N/N5CCN(C)CC5)c(O)c4c3C2=O)NC(=O)/C(C)=C\C=C\[C@H](C)[C@H](O)[C@@H](C)[C@@H](O)[C@@H](C)[C@H](OC(C)=O)[C@@H]1C [RIFAMPIN]	0.09 µM (≈ 0.0741 µg/mL)	0.2 µM (≈ 0.165 µg/mL)			0.04 µM (≈ 0.0329 µg/mL)	
